The source made the active and inactive calls. The rule behind the calls is not given here.

One test has as its system MGC-803. Nature of the test: Antiproliferative activity against human MGC803 cells after 72 hrs by MTT assay. Format: functional, cell-based. Conditions: MGC-803, 72 h. In short, it runs like this:
(§1)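 MGC-803 and MCF-7 cells grown in DMEM (MCF-7 with 1× NEAA); Bel-7402 and K562 grown in RPMI 1640; all media with 10% FBS. Cells seeded at 3500/well, pre-incubated 24 h, then exposed to compounds in fresh medium (DMSO ≤0.25%) for 72 h at 37 °C. MTT read-out at 570 nm. Quadruplicate wells, repeated three times; means ± SD (n = 3).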
Take `C=C1C(=O)[C@]23[C@H](OC(=O)c4cc(C)ccc4C)[C@H]1CC[C@H]2[C@]12C=CCC(C)(C)[C@H]1[C@H](O)[C@]3(O)OC2`: half-maximal inhibition (IC50) required 6940 nM.
For the molecule `C=C1C(=O)[C@]23[C@H](OC(=O)CCCCCCC)[C@H]1CC[C@H]2[C@]12C=CCC(C)(C)[C@H]1[C@H](O)[C@]3(O)OC2`, the IC50 (usually the concentration at which inhibition is half-maximal) came out at 2710 nM.
The same measure, in the same setting: next, `C=C1C(=O)[C@]23[C@H](OC(=O)/C=C/c4cccc([N+](=O)[O-])c4)[C@H]1CC[C@H]2[C@]12C=CCC(C)(C)[C@H]1[C@H](O)[C@]3(O)OC2`: 2470 nM; `C=C1C(=O)[C@]23[C@H](OC(=O)CCCC)[C@H]1CC[C@H]2[C@]12C=CCC(C)(C)[C@H]1[C@H](O)[C@]3(O)OC2`: 6190 nM; `C=C1C(=O)[C@]23[C@H](OC(=O)c4ccccc4C(F)(F)F)[C@H]1CC[C@H]2[C@]12C=CC(=O)C(C)(C)[C@H]1[C@H](O)[C@]3(O)OC2`: 3610 nM.
`C=C1C(=O)[C@]23[C@H](OC(=O)/C=C/c4ccc(OC)cc4)[C@H]1CC[C@H]2[C@]12C=CCC(C)(C)[C@H]1[C@H](O)[C@]3(O)OC2` displayed an IC50 of 2910 nM. This IC50 and that of the molecule before are within 1.5-fold of each other.

In a further test the test system is MCF7. Nature of the test: Cytotoxicity against human MCF7 cells at 10 to 50 uM after 24 hrs by LDH assay. Format: functional, cell-based.
Details: not given
In short, it runs like this:
(§2)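 Membrane integrity assay on MCF-7 and Bel-7402 cells seeded at ~5 × 10^3 per well for 24 h, then given compounds at 10, 20 or 50 μM. Culture medium collected and assayed with CytoTox-ONE LDH reagent for 10 min, followed by stop solution. Fluorescence read at Ex 560/Em 590 nm. Expressed as percentage of unstimulated cells.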
As for `C=C1C(=O)[C@]23[C@H](OC(=O)CCCCCCC)[C@H]1CC[C@H]2[C@]12C=CCC(C)(C)[C@H]1[C@H](O)[C@]3(O)OC2`, the result was inactive.

For another test, the system named is K562. Nature of the test: Antiproliferative activity against human K562 cells after 72 hrs by MTT assay. The class given is functional, cell-based. Particulars: K562, 72 h. The method, boiled down:
as §1
In general terms: Tetrazolium dyes change colour on reduction, which living cells bring about.
Take `C=C1C(=O)[C@]23[C@H](OC(=O)c4cc(C)ccc4C)[C@H]1CC[C@H]2[C@]12C=CCC(C)(C)[C@H]1[C@H](O)[C@]3(O)OC2`: it took 4190 nM to reach half-maximal inhibition (IC50).
Turning to `C=C1C(=O)[C@]23[C@H](OC(=O)CCCCCCC)[C@H]1CC[C@H]2[C@]12C=CCC(C)(C)[C@H]1[C@H](O)[C@]3(O)OC2`, the half-maximal inhibitory concentration (IC50) turned out to be 3000 nM.
Same read-out and setting: next, `C=C1C(=O)[C@]23[C@H](OC(=O)/C=C/c4cccc([N+](=O)[O-])c4)[C@H]1CC[C@H]2[C@]12C=CCC(C)(C)[C@H]1[C@H](O)[C@]3(O)OC2`: 580 nM.
In turn, `C=C1C(=O)[C@]23[C@H](OC(=O)CCCC)[C@H]1CC[C@H]2[C@]12C=CCC(C)(C)[C@H]1[C@H](O)[C@]3(O)OC2` yielded an IC50 of 1740 nM.
Still for that read-out and setting: next, `C=C1C(=O)[C@]23[C@H](OC(=O)c4ccccc4C(F)(F)F)[C@H]1CC[C@H]2[C@]12C=CC(=O)C(C)(C)[C@H]1[C@H](O)[C@]3(O)OC2`: 2610 nM; `C=C1C(=O)[C@]23[C@H](OC(=O)/C=C/c4ccc(OC)cc4)[C@H]1CC[C@H]2[C@]12C=CCC(C)(C)[C@H]1[C@H](O)[C@]3(O)OC2`: 880 nM.

The test system of a further test is Bel-7402. Nature of the test: Cytotoxicity against human Bel7402 cells at 10 to 50 uM after 24 hrs by LDH assay. Format: functional, cell-based.
Details: not given
In short, it runs like this: as §2
For the molecule `C=C1C(=O)[C@]23[C@H](OC(=O)CCCCCCC)[C@H]1CC[C@H]2[C@]12C=CCC(C)(C)[C@H]1[C@H](O)[C@]3(O)OC2`, the outcome was inactive.

The subject of the next test is MCF7. Nature of the test: Antiproliferative activity against human MCF7 cells after 72 hrs by MTT assay. Format: functional, cell-based. Conditions: MCF7, 72 h. The method, boiled down: as §1
As to `C=C1C(=O)[C@]23[C@H](OC(=O)c4cc(C)ccc4C)[C@H]1CC[C@H]2[C@]12C=CCC(C)(C)[C@H]1[C@H](O)[C@]3(O)OC2`, the midpoint of inhibition, the IC50, lay at 6140 nM.
Take `C=C1C(=O)[C@]23[C@H](OC(=O)CCCCCCC)[C@H]1CC[C@H]2[C@]12C=CCC(C)(C)[C@H]1[C@H](O)[C@]3(O)OC2`: the IC50 came to 2440 nM.
`C=C1C(=O)[C@]23[C@H](OC(=O)/C=C/c4cccc([N+](=O)[O-])c4)[C@H]1CC[C@H]2[C@]12C=CCC(C)(C)[C@H]1[C@H](O)[C@]3(O)OC2` had an IC50 of 1370 nM. This IC50 is about 1.8-fold lower than that of the molecule before.
In turn, `C=C1C(=O)[C@]23[C@H](OC(=O)CCCC)[C@H]1CC[C@H]2[C@]12C=CCC(C)(C)[C@H]1[C@H](O)[C@]3(O)OC2` showed an IC50 of 2490 nM.
Still for that read-out and setting: next, `C=C1C(=O)[C@]23[C@H](OC(=O)c4ccccc4C(F)(F)F)[C@H]1CC[C@H]2[C@]12C=CC(=O)C(C)(C)[C@H]1[C@H](O)[C@]3(O)OC2`: 3840 nM.
Still for that read-out and setting: the result for `C=C1C(=O)[C@]23[C@H](OC(=O)/C=C/c4ccc(OC)cc4)[C@H]1CC[C@H]2[C@]12C=CCC(C)(C)[C@H]1[C@H](O)[C@]3(O)OC2` reads 950 nM.

For a further test, the system named is Bel-7402. The experiment in a line: Antiproliferative activity against human Bel7402 cells after 72 hrs by MTT assay. Format: functional, cell-based. Conditions: Bel-7402, 72 h. The method, boiled down:
as §1
Regarding `C=C1C(=O)[C@]23[C@H](OC(=O)c4cc(C)ccc4C)[C@H]1CC[C@H]2[C@]12C=CCC(C)(C)[C@H]1[C@H](O)[C@]3(O)OC2`, half-maximal inhibition (IC50) required 7110 nM.
Still for that read-out and setting: the result for `C=C1C(=O)[C@]23[C@H](OC(=O)CCCCCCC)[C@H]1CC[C@H]2[C@]12C=CCC(C)(C)[C@H]1[C@H](O)[C@]3(O)OC2` reads 4340 nM; that for `C=C1C(=O)[C@]23[C@H](OC(=O)/C=C/c4cccc([N+](=O)[O-])c4)[C@H]1CC[C@H]2[C@]12C=CCC(C)(C)[C@H]1[C@H](O)[C@]3(O)OC2`, 1770 nM; that for `C=C1C(=O)[C@]23[C@H](OC(=O)CCCC)[C@H]1CC[C@H]2[C@]12C=CCC(C)(C)[C@H]1[C@H](O)[C@]3(O)OC2`, 6000 nM.
For `C=C1C(=O)[C@]23[C@H](OC(=O)c4ccccc4C(F)(F)F)[C@H]1CC[C@H]2[C@]12C=CC(=O)C(C)(C)[C@H]1[C@H](O)[C@]3(O)OC2`, half-maximal inhibition (IC50) required 2930 nM.
Molecule `C=C1C(=O)[C@]23[C@H](OC(=O)/C=C/c4ccc(OC)cc4)[C@H]1CC[C@H]2[C@]12C=CCC(C)(C)[C@H]1[C@H](O)[C@]3(O)OC2` returned an IC50 of 2420 nM.
